Results reported in ChEMBL document CHEMBL5584259, “NMR-Guided Isolation of Anti-inflammatory Carabranolides from the Fruits of Carpesium abrotanoides L” (J Nat Prod, 2024).

Key:
[1] = test system: RAW264.7; test: Antiinflammatory activity in mouse RAW264.7 cells assessed as inhibition of LPS-induced NO production incubated for 24 hrs by Griess reagent based assay; type: functional, cell-based; details: for IC50: RAW264.7, 24 h
Method in brief: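 RAW264.7 (ATCC) grown in DMEM + 10% FBS, 37 °C, 5% CO2. Cells at 1 × 10^5/well treated with compound or dexamethasone at 1.25, 2.5, 5, 10, 20 μM in triplicate, then stimulated with LPS 100 ng/mL for 24 h. Supernatant nitrite measured with Griess reagent, absorbance 550 nm; IC50 from concentration series.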

[2] = test system: RAW264.7; test: Cytotoxicity against mouse RAW264.7 cells assessed as reduction in cell viability up to 20 uM incubated for 24 hrs by MTT assay; type: toxicity, cell-based; details: raw264.7, 24 h
Method in brief: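 Viability read by MTT in parallel with the NO assay: RAW264.7 at 1 × 10^5/well, compound at 1.25–20 μM in triplicate, LPS 100 ng/mL for 24 h.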

[3] = test system: RAW264.7; test: Antiinflammatory activity in mouse RAW264.7 cells assessed as inhibition of LPS-induced iNOS protein expression incubated for 24 hrs by Western blot analysis; type: functional, cell-based; details: dose 5-20 µM
Method in brief: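 Cells seeded at 5 × 10^5/well, exposed to compound at 10, 20, 40 μM or dexamethasone 5 μM, then LPS 0.5 μg/mL for 24 h. RIPA lysates run on 8% SDS-PAGE, transferred to PVDF. Probed overnight at 4 °C for iNOS with GAPDH as loading control, then secondary antibody 1 h at room temperature.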

Compound	IC50 [1] [µM]	Activity [2]	inhibition [1]	inhibition [3]
C=C1C(=O)O[C@@H]2C[C@]3(C)[C@@H](CC[C@@H](C)OC(=O)CCCCCCCCC(O)CCCCCCO)[C@@H]3C[C@H]12 (stereo not given in full)	9.87	Non-Toxic	–	–
C=C1C(=O)O[C@@H]2C[C@]3(C)[C@@H](CC[C@@H](C)OC(=O)CCCCCCC/C=C/C/C=C/CCCCC)[C@@H]3C[C@H]12	> 20	Non-Toxic	–	–
C=C1C(=O)O[C@@H]2C[C@]3(C)C(CC[C@@H](C)OC(=O)C[C@@H](O)CCCCCCCCCCCCCC)[C@@H]3C[C@H]12 (stereo not given in full)	> 20	Non-Toxic	–	–
C=C1C(=O)O[C@@H]2C[C@]3(C)[C@@H](CC[C@@H](C)OC(=O)CC4CCC(=O)C=C4C)[C@@H]3C[C@H]12 (stereo not given in full)	9.15	Non-Toxic	Dose-Dependent Effect	Dose-Dependent Effect
C=C1C(=O)O[C@@H]2C[C@]3(C)[C@@H](CC[C@@H](C)OC(=O)CCCC[C@@H](O)/C=C/[C@@H](O)[C@H](O)CCCCCCCC)[C@@H]3C[C@H]12	11.6	Non-Toxic	–	–
C=C1C(=O)O[C@@H]2C[C@]3(C)[C@@H](CC[C@@H](C)OC(=O)CCCCCCC[C@@H]4OC(=O)C[C@H]4O)[C@@H]3C[C@H]12	8.67	Non-Toxic	Dose-Dependent Effect	Dose-Dependent Effect
C=C1C(=O)O[C@@H]2C[C@]3(C)C(CC[C@@H](C)OC(=O)CCCCCCCC(=O)O)[C@@H]3C[C@H]12 (stereo not given in full)	9.35	Non-Toxic	–	–
C=C1C(=O)O[C@@H]2C[C@]3(C)[C@@H](CC[C@@H](C)OC(=O)CCCCCCC[C@H]4OC(=O)C[C@H]4O)[C@@H]3C[C@H]12	15.1	Non-Toxic	–	–
C[C@@H]1C[C@H]2[C@@H]3CCC4=CC(=O)C=C[C@]4(C)[C@@]3(F)[C@@H](O)C[C@]2(C)[C@@]1(O)C(=O)CO [DEXAMETHASONE]	8.52	–	–	–
C=C1C(=O)O[C@@H]2C[C@]3(C)[C@@H](CC[C@@H](C)OC(=O)CCCC[C@H](O)/C=C/[C@@H](O)[C@H](O)CCCCCCCC)[C@@H]3C[C@H]12	11.8	Non-Toxic	–	–
C=C1C(=O)O[C@@H]2C[C@]3(C)[C@@H](CC[C@@H](C)OC(=O)CCCCCCCCCCCCCCC)[C@@H]3C[C@H]12	> 20	Non-Toxic	–	–
C=C1C(=O)O[C@@H]2C[C@]3(C)C(CC[C@@H](C)OC(=O)CCCCCCCCO)[C@@H]3C[C@H]12 (stereo not given in full)	9.75	Non-Toxic	–	–
C=C1C(=O)O[C@@H]2C[C@]3(C)[C@@H](CC[C@@H](C)OC(C)=O)[C@@H]3C[C@H]12	5.64	Non-Toxic	Dose-Dependent Effect	Dose-Dependent Effect
C=C1C(=O)O[C@@H]2C[C@]3(C)[C@@H](CC[C@@H](C)OC(=O)Cc4ccc(O)cc4C)[C@@H]3C[C@H]12	5.82	Non-Toxic	Dose-Dependent Effect	Dose-Dependent Effect
